Test results reported in PMC3466779 (Biochemistry, 2012).
Several values for one entry are separate records, joined by “and”; a condition that tells them apart may be missing. Equal entries are not always repeated.

Experiments:
MtATP-PRT [1] = biological target: T1, MtATP-PRT (Mycobacterium tuberculosis, UniProt P9WMN1); assay: Steady-state inhibition studies with L-histidine; assay type: biochemical; conditions: for Kii: 7 mM MgCl2, 200 mM KCl
T1 sequence (P9WMN1 1-284): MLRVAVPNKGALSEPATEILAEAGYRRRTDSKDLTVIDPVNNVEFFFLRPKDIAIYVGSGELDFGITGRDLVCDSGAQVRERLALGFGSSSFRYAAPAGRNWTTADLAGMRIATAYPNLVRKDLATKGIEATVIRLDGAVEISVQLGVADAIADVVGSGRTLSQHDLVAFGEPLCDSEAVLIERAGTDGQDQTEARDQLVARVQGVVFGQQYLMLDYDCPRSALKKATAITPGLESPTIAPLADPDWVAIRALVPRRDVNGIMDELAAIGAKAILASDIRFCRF

MtATP-PRT [2] = biological target: T1, MtATP-PRT; assay: pH studies of L-histidine inhibition; assay type: biochemical; conditions: 0.8 mM PRPP fixed
MtATP-PRT [3] = biological target: T1, MtATP-PRT; assay: Pre-steady-state stopped-flow burst kinetics; assay type: biochemical
MtATP-PRT [4] = biological target: T1, MtATP-PRT; assay: STD-NMR saturation transfer; assay type: binding; conditions: 0.6 mM L-histidine, 30 μM HisG, 25 °C
Procedure, shortened: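 STD 1H NMR was run at 14.4 T with 30 μM enzyme and 0.6 mM L-histidine in 50 mM sodium phosphate at each pH, 25 °C. Saturation times of 0.2–2.0 s in 0.2 s steps were recorded interleaved, with on-resonance protein presaturation at 0.8 ppm. A single off-resonance control used 2 s. Water was suppressed by excitation sculpting. Read-out was percent transfer per histidine proton.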

MtATP-PRT [5] = biological target: T1, MtATP-PRT; assay: Gel filtration, solution oligomeric state; conditions: 20 mM Tris-HCl pH 8, 100 mM NaCl; 2 mM L-histidine, or ATP
Procedure, shortened: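 Recombinant enzyme was expressed in E. coli BL21(DE3)pLysS and Ni-NTA purified. It was injected at 0.1–10 mg/mL onto a Sephacryl S-200 column calibrated with molecular-weight standards. Elution was isocratic for 1.5 column volumes at 0.5 mL/min in 20 mM Tris-HCl pH 8, 100 mM NaCl, with or without 2 mM L-histidine. Apparent mass was read from elution position.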

[6] = no reference given, cited from earlier work
[7] = biological target: Lactococcus lactis ATP-PRT; conditions: pH 8; cited from earlier work
MtATP-PRT [8] = biological target: T1, MtATP-PRT; assay: Steady-state kinetics: initial velocities of the forward reaction; assay type: biochemical

N[C@@H](Cc1c[nH]cn1)C(=O)O [L-histidine]
Ki (MtATP-PRT [1]): 25.7 ± 12.8 µM | IC50 (MtATP-PRT [1]; IC50,L-histidine, 50 mM Tris-HCl pH 8.5, 7 mM MgCl2, 200 mM KCl, 1.6 mM ATP, 0.8 mM PRPP, 25 °C): 33.3 µM and 33 µM | Hill number (MtATP-PRT [1]; IC50 curve, pH 8.5, 1.6 mM ATP, 0.8 mM PRPP): 1.5 | Kii (MtATP-PRT [1]; pH 8.50 (Tris-HCl), varied ATP, 0.8 mM PRPP fixed, 25 °C): 27.9 ± 1.9 µM | Kii (MtATP-PRT [1]; pH 8.50, varied PRPP, 1.6 mM ATP fixed, 25 °C): 23.5 ± 6.5 µM | nature of inhibition versus ATP (in words) (MtATP-PRT [1]; varied ATP, saturating PRPP, pH 8.5): linear and uncompetitive | nature of inhibition versus PRPP (in words) (MtATP-PRT [1]; varied PRPP, saturating ATP, pH 8.5): linear and noncompetitive | Kii (MtATP-PRT [2]; pH 8.00, varied ATP): 4 µM and 4.0 ± 0.4 µM | Kii (MtATP-PRT [2]; pH 8.25, varied ATP): 7.9 ± 1.5 µM | Kii (MtATP-PRT [2]; pH 8.50 (pH series), varied ATP): 28.3 ± 2.1 µM | Kii (MtATP-PRT [2]; pH 8.75, varied ATP): 26.8 ± 1.5 µM | Kii (MtATP-PRT [2]; pH 9.00, varied ATP): 50.4 ± 5.5 µM | Kii (MtATP-PRT [2]; pH 9.25, varied ATP): 109.4 ± 6.8 µM | Kd (MtATP-PRT [3]): 27.9 ± 3.2 µM | koff (MtATP-PRT [3]; pH 8.5, read-out: koff,L-histidine): 0.95 ± 0.03 s⁻¹ | kon (MtATP-PRT [3]; pH 8.5, read-out: kon,L-histidine): 4880 ± 717 M⁻¹ s⁻¹ | % saturation transfer to L-histidine protons, Cα-H (MtATP-PRT [4]; pH 5.5): 0% | % saturation transfer to L-histidine protons, Cβ-H2 (MtATP-PRT [4]; pH 5.5): 0% | % saturation transfer to L-histidine protons, Cδ2-H (MtATP-PRT [4]; pH 5.5): 0% | % saturation transfer to L-histidine protons, Cε1-H (MtATP-PRT [4]; pH 5.5): 0% | % saturation transfer to L-histidine protons, Cα-H (MtATP-PRT [4]; pH 6.0): 0% | % saturation transfer to L-histidine protons, Cβ-H2 (MtATP-PRT [4]; pH 6.0): 0% | % saturation transfer to L-histidine protons, Cδ2-H (MtATP-PRT [4]; pH 6.0): 0% | % saturation transfer to L-histidine protons, Cε1-H (MtATP-PRT [4]; pH 6.0): 0% | % saturation transfer to L-histidine protons, Cα-H (MtATP-PRT [4]; pH 6.5): 0% | % saturation transfer to L-histidine protons, Cβ-H2 (MtATP-PRT [4]; pH 6.5): 0% | % saturation transfer to L-histidine protons, Cδ2-H (MtATP-PRT [4]; pH 6.5): 0% | % saturation transfer to L-histidine protons, Cε1-H (MtATP-PRT [4]; pH 6.5): 0% | % saturation transfer to L-histidine protons, Cα-H (MtATP-PRT [4]; pH 7.5): 0% | % saturation transfer to L-histidine protons, Cβ-H2 (MtATP-PRT [4]; pH 7.5): 0% | % saturation transfer to L-histidine protons, Cδ2-H (MtATP-PRT [4]; pH 7.5): 0% | % saturation transfer to L-histidine protons, Cε1-H (MtATP-PRT [4]; pH 7.5): 0% | % saturation transfer to L-histidine protons, Cα-H (MtATP-PRT [4]; pH 8.0): 0% | % saturation transfer to L-histidine protons, Cβ-H2 (MtATP-PRT [4]; pH 8.0): 0% | % saturation transfer to L-histidine protons, Cδ2-H (MtATP-PRT [4]; pH 8.0): 36.9% | % saturation transfer to L-histidine protons, Cε1-H (MtATP-PRT [4]; pH 8.0): 40.4% | % saturation transfer to L-histidine protons, Cα-H (MtATP-PRT [4]; pH 8.5): 0% | % saturation transfer to L-histidine protons, Cβ-H2 (MtATP-PRT [4]; pH 8.5): 0% | % saturation transfer to L-histidine protons, Cδ2-H (MtATP-PRT [4]; pH 8.5): 81.6% | % saturation transfer to L-histidine protons, Cε1-H (MtATP-PRT [4]; pH 8.5): 88.2% | % saturation transfer to L-histidine protons, Cα-H (MtATP-PRT [4]; pH 9.0): 0% | % saturation transfer to L-histidine protons, Cβ-H2 (MtATP-PRT [4]; pH 9.0): 0% | % saturation transfer to L-histidine protons, Cδ2-H (MtATP-PRT [4]; pH 9.0): 100% | % saturation transfer to L-histidine protons, Cε1-H (MtATP-PRT [4]; pH 9.0): 100% | influence of ligand on the hexameric oligomeric state of MtATP-PRT (MtATP-PRT [5]): not influenced | pKa of the imidazole group ([6]; background statement): ~6.0 | pKa of the α-amino group ([6]; stated in discussion): ~9 | Ki [7]: 81 µM

[Cl-].[Cl-].[Mg+2] [MgCl2]
Kact,Mg^2+ (MtATP-PRT [8]; Table 1, saturating substrates, 200 mM KCl, 25 °C): 1900 ± 600 µM | Apparent Kact for MgCl2 (MtATP-PRT [8]; saturating concentrations of both substrates, 200 mM KCl): 1.9 ± 0.6 mM

O[C@@H](CS)[C@@H](O)CS [DTT]
effect of the thiol reducing agent on the time course (MtATP-PRT [8]; data not shown): did not alter the time course
